In test [1] the test system is Streptococcus pyogenes. As to the kind of experiment: Antibacterial activity against Streptococcus pyogenes MTCC 1926 at 30 ug/ml after 24 hrs by agar well diffusion assay. It is filed as functional. Conditions: MTCC 1926, 24 h, read-out: IZ. A digest of the protocol: (§1)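 Agar well diffusion screen against the two Gram-positive strains (S. aureus, S. pyogenes) and the two Gram-negative strains (P. aeruginosa, K. pneumoniae). Streptomycin was the reference drug. Activity was read as zone of inhibition (mm).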

Test [2] relates to Pseudomonas aeruginosa. As to the kind of experiment: Antibacterial activity against Pseudomonas aeruginosa MTCC 4673 at 30 ug/ml after 24 hrs by agar well diffusion assay. In kind it is functional. Conditions: MTCC 4673, 24 h, read-out: IZ. The method, boiled down:
as §1

Test [3] has as its system Staphylococcus aureus. As to the kind of experiment: Antibacterial activity against Staphylococcus aureus MTCC 96 at 30 ug/ml after 24 hrs by agar well diffusion assay. In kind it is functional. Conditions: MTCC 96, 24 h, read-out: IZ. The method, boiled down: (§2)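 Agar well diffusion screen run in vitro against a bacterial panel: S. aureus and S. pyogenes (Gram-positive), P. aeruginosa and K. pneumoniae (Gram-negative). Streptomycin served as the reference standard drug.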

Test [4] deals with Klebsiella pneumoniae. As to the kind of experiment: Antibacterial activity against Klebsiella pneumoniae MTCC 109 at 30 ug/ml after 24 hrs by agar well diffusion assay. Conditions: MTCC 109, 24 h, read-out: IZ. In kind it is functional. The method, boiled down:
as §2
For orientation: A growth-free zone around the sample is the usual read-out of agar diffusion tests.

The subject of test [5] is Aspergillus parasiticus. The test is described as follows: Antifungal activity against Aspergillus parasiticus MTCC 8850 at 30 ug/ml after 48 hrs by agar well diffusion method. It is filed as functional. Conditions: MTCC 8850, 48 h, read-out: IZ. A digest of the protocol:
(§3)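 Antifungal screen by agar well diffusion against C. albicans, C. glabrata, A. niger and A. parasiticus. Clotrimazole was the standard drug. Activity was recorded as zone of inhibition (ZOI, mm).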

Test [6] relates to Candida albicans. The test is described as follows: Antifungal activity against Candida albicans MTCC 183 at 30 ug/ml after 48 hrs by agar well diffusion method. In kind it is functional. Conditions: MTCC 183, 48 h, read-out: IZ. The method, boiled down:
as §3

Test [7] concerns Aspergillus niger. As to the kind of experiment: Antifungal activity against Aspergillus niger MTCC 282 at 30 ug/ml after 48 hrs by agar well diffusion method. It is filed as functional. Conditions: MTCC 282, 48 h, read-out: IZ. The method, boiled down:
as §3

Test [8] has as its system Nakaseomyces glabratus. As to the kind of experiment: Antifungal activity against Candida glabrata MTCC3019 at 30 ug/ml after 48 hrs by agar well diffusion method. It is filed as functional. Conditions: MTCC3019, 48 h, read-out: IZ. A digest of the protocol: as §3
The subject of test [9] is Candida albicans. The test is described as follows: Antifungal activity against Candida albicans MTCC 183 at 150 ug/ml after 48 hrs by agar well diffusion method. It is filed as functional. Conditions: MTCC 183, 48 h, read-out: IZ. The method, boiled down: as §3
Test [10] relates to Streptococcus pyogenes. As to the kind of experiment: Antibacterial activity against Streptococcus pyogenes MTCC 1926 at 150 ug/ml after 24 hrs by agar well diffusion assay. It is filed as functional. Conditions: MTCC 1926, 24 h, read-out: IZ. The method, boiled down: as §1
The test system of test [11] is Pseudomonas aeruginosa. As to the kind of experiment: Antibacterial activity against Pseudomonas aeruginosa MTCC 4673 at 150 ug/ml after 24 hrs by agar well diffusion assay. Conditions: MTCC 4673, 24 h, read-out: IZ. It is filed as functional. The method, boiled down: as §1
Test [12] concerns Staphylococcus aureus. The test is described as follows: Antibacterial activity against Staphylococcus aureus MTCC 96 at 150 ug/ml after 24 hrs by agar well diffusion assay. It is filed as functional. Conditions: MTCC 96, 24 h, read-out: IZ. The method, boiled down: as §1
For another test, the system named is HepG2. As to the kind of experiment: Anticancer activity against human HepG2 cells assessed as cell viability after 48 hrs by MTT microcultured tetrazolium assay. In kind it is functional, cell-based. Conditions: HepG2, 48 h. The method, boiled down:
(§4)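 MTT-microcultured tetrazolium viability read-out in MCF-7 and HepG2 cells exposed to test samples. Surviving fraction was plotted against drug concentration to give survival curves, and IC50 was taken from these curves.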
(Tetrazolium dyes change colour on reduction, which living cells bring about.)

Test [13] deals with Aspergillus niger. The test is described as follows: Antifungal activity against Aspergillus niger MTCC 282 at 150 ug/ml after 48 hrs by agar well diffusion method. It is filed as functional. Conditions: MTCC 282, 48 h, read-out: IZ. The method, boiled down: as §3
The subject of test [14] is Klebsiella pneumoniae. As to the kind of experiment: Antibacterial activity against Klebsiella pneumoniae MTCC 109 at 150 ug/ml after 24 hrs by agar well diffusion assay. It is filed as functional. Conditions: MTCC 109, 24 h, read-out: IZ. The method, boiled down: as §1
In test [15] the test system is Nakaseomyces glabratus. As to the kind of experiment: Antifungal activity against Candida glabrata MTCC3019 at 150 ug/ml after 48 hrs by agar well diffusion method. Conditions: MTCC3019, 48 h, read-out: IZ. In kind it is functional. The method, boiled down: as §3
A further test has as its system MCF7. The test is described as follows: Anticancer activity against human MCF7 cells assessed as cell viability after 48 hrs by MTT microcultured tetrazolium assay. Conditions: MCF7, 48 h. In kind it is functional, cell-based. The method, boiled down:
as §4

Test [16] has as its system Aspergillus parasiticus. The test is described as follows: Antifungal activity against Aspergillus parasiticus MTCC 8850 at 150 ug/ml after 48 hrs by agar well diffusion method. In kind it is functional. Conditions: MTCC 8850, 48 h, read-out: IZ. A digest of the protocol:
as §3

Regarding `CN[C@@H]1[C@H](O[C@H]2[C@H](O[C@H]3[C@H](O)[C@@H](O)[C@H](N=C(N)N)[C@@H](O)[C@@H]3N=C(N)N)O[C@@H](C)[C@]2(O)C=O)O[C@@H](CO)[C@H](O)[C@H]1O` [STREPTOMYCIN], the zone of inhibition at 30 µg/mL with Streptococcus pyogenes [1] stood at 21 mm; in the test on Pseudomonas aeruginosa [2], 20 mm; with Staphylococcus aureus [3], 22 mm; in the test on Klebsiella pneumoniae [4], 22 mm.

Take `Clc1ccccc1C(c1ccccc1)(c1ccccc1)n1ccnc1` [CLOTRIMAZOLE]: the zone of inhibition at 30 µg/mL in the test on Aspergillus parasiticus [5] came out at 20 mm; in the test with Candida albicans [6], 24 mm; in the test on Aspergillus niger [7], 20 mm; in the test on Nakaseomyces glabratus [8], 22 mm.

The term IC50 denotes the concentration that gives 50% inhibition. Consider `COc1ccc2[nH]cc(/C=c3\sc4n(c3=O)C(c3ccc(Cl)cc3)C3=C(N=4)c4ccccc4CC3)c2c1` (stereo not drawn), for which the zone of inhibition at 150 µg/mL with Candida albicans [9] was 15 mm; in the test with Streptococcus pyogenes [10], 8 mm; in the test with Pseudomonas aeruginosa [11], 14 mm; with Staphylococcus aureus [12], 14 mm; with Aspergillus niger [13] it was 18 mm; with Klebsiella pneumoniae [14], 8 mm. Further, the values for the zone of inhibition at 150 µg/mL in the test with Nakaseomyces glabratus [15] and with Aspergillus parasiticus [16] were 16 mm and 18 mm, respectively. Moreover, the IC50 was 27.7 µM with HepG2 and 20.7 µM in the test with MCF7.

In the case of `COc1ccc2c(c1)CCC1=C2N=c2s/c(=C\c3c[nH]c4ccccc34)c(=O)n2C1c1ccc(F)cc1` (stereo not drawn), the zone of inhibition at 150 µg/mL turned out to be 8 mm with Candida albicans [9]; 8 mm with Streptococcus pyogenes [10]; 21 mm in the test with Pseudomonas aeruginosa [11]; 21 mm with Staphylococcus aureus [12]; 10 mm in the test with Aspergillus niger [13]; 17 mm with Klebsiella pneumoniae [14]. Also, the zone of inhibition at 150 µg/mL with Nakaseomyces glabratus [15] amounted to 8 mm; in the test on Aspergillus parasiticus [16] it was 10 mm. Further, the IC50 with HepG2 was found to be 25.8 µM; in the test with MCF7 it was 67.3 µM.

As to `O=c1/c(=C/c2c[nH]c3ccccc23)sc2n1C(c1ccc(Cl)cc1)C1=C(N=2)c2ccccc2CC1` (stereo not drawn), the zone of inhibition at 150 µg/mL amounted to 8 mm in the test on Candida albicans [9]; 8 mm in the test with Streptococcus pyogenes [10]; 18 mm with Pseudomonas aeruginosa [11]; 12 mm in the test with Staphylococcus aureus [12]; 12 mm with Aspergillus niger [13]; 8 mm in the test with Klebsiella pneumoniae [14]. In addition, the zone of inhibition at 150 µg/mL in the test on Nakaseomyces glabratus [15] and in the test on Aspergillus parasiticus [16] was 12 mm throughout. Also, the IC50 with HepG2 came to 16.3 µM; in the test on MCF7, 42.8 µM.

Turning to `COc1ccc2c(c1)CCC1=C2N=c2s/c(=C\c3c[nH]c4ccccc34)c(=O)n2C1c1ccc(Cl)cc1` (stereo not drawn), the zone of inhibition at 150 µg/mL in the test on Candida albicans [9], with Streptococcus pyogenes [10], in the test on Pseudomonas aeruginosa [11], in the test with Staphylococcus aureus [12], with Aspergillus niger [13] and in the test with Klebsiella pneumoniae [14] was 8 mm in each case. For the same compound, the figures for the zone of inhibition at 150 µg/mL with Nakaseomyces glabratus [15] and in the test with Aspergillus parasiticus [16] were 14 mm and 10 mm, respectively. In addition, the concentration for half-maximal inhibition (IC50) is 34.9 µM in the test with HepG2 and 23.5 µM in the test with MCF7.

In the case of `COc1ccc2c(c1)CCC1=C2N=c2s/c(=C\c3c[nH]c4ccc(OC)cc34)c(=O)n2C1c1ccc(F)cc1` (stereo not drawn), the zone of inhibition at 150 µg/mL in the test with Candida albicans [9] was 8 mm; with Streptococcus pyogenes [10], 8 mm; with Pseudomonas aeruginosa [11] it was 8 mm; with Staphylococcus aureus [12] it was 8 mm; in the test with Aspergillus niger [13], 10 mm; in the test with Klebsiella pneumoniae [14], 15 mm. Moreover, the zone of inhibition at 150 µg/mL in the test on Nakaseomyces glabratus [15] and in the test on Aspergillus parasiticus [16] was 10 mm throughout. In addition, the IC50 came out at 86.8 µM with HepG2 and 193 µM in the test with MCF7.

As for `COc1ccc2c(c1)CCC1=C2N=c2s/c(=C\c3c[nH]c4ccc(Br)cc34)c(=O)n2C1c1cccc([N+](=O)[O-])c1` (stereo not drawn), the zone of inhibition at 150 µg/mL was 8 mm in the test on Candida albicans [9]; 16 mm in the test with Streptococcus pyogenes [10]; 8 mm in the test on Pseudomonas aeruginosa [11]; 19 mm in the test on Staphylococcus aureus [12]; 10 mm in the test with Aspergillus niger [13]; 17 mm in the test on Klebsiella pneumoniae [14]. The zone of inhibition at 150 µg/mL with Nakaseomyces glabratus [15] came out at 8 mm; with Aspergillus parasiticus [16], 10 mm. Further, the IC50 in the test with HepG2 and in the test on MCF7 was over 200 µM throughout.

With `Cc1[nH]c2ccccc2c1/C=c1\sc2n(c1=O)C(c1ccc(Cl)cc1)C1=C(N=2)c2ccccc2CC1` (stereo not drawn), the zone of inhibition at 150 µg/mL in the test with Candida albicans [9] stood at 16 mm; in the test with Streptococcus pyogenes [10], 8 mm; in the test with Pseudomonas aeruginosa [11] it was 17 mm; with Staphylococcus aureus [12], 13 mm; in the test with Aspergillus niger [13], 14 mm; in the test with Klebsiella pneumoniae [14] it was 8 mm. Moreover, the zone of inhibition at 150 µg/mL is 19 mm in the test with Nakaseomyces glabratus [15] and 14 mm in the test with Aspergillus parasiticus [16]. For the same compound, the IC50 in the test on HepG2 is 69.8 µM; in the test with MCF7, 166 µM.

For the compound `O=c1/c(=C/c2c[nH]c3ccc(Br)cc23)sc2n1C(c1ccc(Cl)cc1)C1=C(N=2)c2ccccc2CC1` (stereo not drawn), the zone of inhibition at 150 µg/mL was 8 mm with Candida albicans [9]; 8 mm with Streptococcus pyogenes [10]; 15 mm with Pseudomonas aeruginosa [11]; 13 mm with Staphylococcus aureus [12]; 8 mm in the test with Aspergillus niger [13]; 8 mm in the test with Klebsiella pneumoniae [14]. Also, the zone of inhibition at 150 µg/mL came to 10 mm in the test with Nakaseomyces glabratus [15] and 8 mm in the test with Aspergillus parasiticus [16]. In addition, the IC50 was found to be 13.7 µM with HepG2 and 18.9 µM in the test with MCF7.

Values taken from ChEMBL document CHEMBL3352152, “Indolylmethylene benzo[h]thiazolo[2,3-b]quinazolinones: synthesis, characterization and evaluation of anticancer and antimicrobial activities” (Bioorg Med Chem Lett, 2014).
